Three compounds from ChEMBL document CHEMBL1250465, “A new metabotropic glutamate receptor agonist with in vivo anti-allodynic activity” (Bioorg Med Chem, 2010) can be followed below.

A short description of assay [1]: Displacement of [3H]AMPA from AMPA receptor in Sprague-Dawley rat brain synaptic membranes after 30 mins. The class given is cell membranes, Membrane. In outline:
(§1)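 Adult male Sprague-Dawley rat cortex synaptic membranes, washed four times in ice-cold pH 7.4 buffer at about 0.4–0.5 mg protein/mL. AMPA: 5 nM [3H]AMPA in 30 mM Tris-HCl/2.5 mM CaCl2 with 100 mM KSCN. Kainate: 5 nM [3H]KAIN in 50 mM Tris-HCl. NMDA: 2 nM [3H]CGP39653 in 50 mM Tris-HCl/2.5 mM CaCl2. Nonspecific binding set with 1 mM (S)-Glu.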
(In general: Loss of bound radioactivity is the signal in a displacement assay; it reports binding, not function.)

Assay [2] can be described thus: Displacement of [3H]KAIN from kainate receptor in Sprague-Dawley rat brain synaptic membranes after 60 mins. The class given is cell membranes, Membrane. In short, it runs like this:
as §1

The target in the next assay is Glutamate NMDA receptor. As to the kind of experiment: Displacement of [3H]CGP39653 from NMDA receptor in Sprague-Dawley rat brain synaptic membranes after 60 mins. The class given is cell membranes, Membrane. In short, it runs like this: as §1
Assay [3] concerns the target Metabotropic glutamate receptor 1 (Homo sapiens, UniProt Q13255). As to the kind of experiment: Agonist activity at mGlu1 receptor expressed in CHO cells assessed as myo-[2-3H]Inositol turnover by scintillation counting. The class given is functional, cell-based. In outline:
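CHO cells stably expressing receptor, washed with DPBS, preincubated 30 min at 37 °C in HBSS with 20 mM HEPES, 1 mM CaCl2, 1 mM MgCl2, 0.85 mg/mL LiCl, pH 7.4; compound added for 30 min at 37 °C. Stopped with ice-cold 10 mM formic acid, 30 min at 4 °C. [3H]IP measured with yttrium silicate SPA beads; counts per minute read.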

The target in assay [4] is T1, Metabotropic glutamate receptor 2 (Homo sapiens, UniProt Q14416). Kind of assay: Antagonist activity at mGlu2 receptor expressed in CHO cells assessed as increase of cAMP level. The class given is functional, cell-based.
Assay [5] concerns the target Metabotropic glutamate receptor 4 (Homo sapiens, UniProt Q14833). As to the kind of experiment: Agonist activity at mGlu4 receptor expressed in CHO cells assessed as inhibition of forskolin-induced increase of cAMP level. The class given is functional, cell-based. In outline:
(§2)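 CHO cells grown in DMEM GlutaMAX-I, 10% dialyzed FBS, 2.5 g/L L-proline, seeded 26,000/well 24 h before. After a 20 min, 37 °C preincubation in DPBS with 1 mM CaCl2, 1 mM MgCl2, 1 mM IBMX, compound plus 25 µM forskolin was given for 10 min at 37 °C. Stopped with ice-cold sodium acetate pH 6.2, 0.1% Triton X-100, 0.1 mM IBMX; cAMP by radioimmunoassay.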
In general terms: Changes in cAMP serve as a functional read-out for many G protein-coupled receptors.

For assay [6], the target named is T1, Metabotropic glutamate receptor 2. As to the kind of experiment: Agonist activity at mGlu2 receptor expressed in CHO cells assessed as inhibition of forskolin-induced increase of cAMP level. The class given is functional, cell-based. In outline: as §2
Assay [7] concerns Rattus norvegicus. As to the kind of experiment: Antiallodynic activity against von Frey hair mechanically stimulated neuropathic pain in Sprague-Dawley rat assessed as increase of response threshold at 500 nmol dosed intrathecally after 24 hrs. The class given is functional, organism-based. In short, it runs like this: (§3)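 Male Sprague-Dawley rats with chronic constriction injury of the left sciatic nerve, dosed 16 days after surgery. Intrathecal dosing under isoflurane, with vehicle as control. Blinded von Frey testing of both hind paws before dosing and at 1, 3 and 24 h. 50% withdrawal threshold in g from a Gaussian integral psychometric fit by maximum likelihood; n = 6.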

Assay [8] relates to Rattus norvegicus. As to the kind of experiment: Antiallodynic activity against von Frey hair mechanically stimulated neuropathic pain in Sprague-Dawley rat assessed as increase of response threshold at 50 nmol dosed intrathecally after 24 hrs relative to control. The following applies: in the assay text read “after 3 hrs” for “after 24 hrs”. The class given is functional. In short, it runs like this: as §3

Assay [9] has as its system Rattus norvegicus. Kind of assay: Antiallodynic activity against von Frey hair mechanically stimulated neuropathic pain in Sprague-Dawley rat assessed as increase of response threshold at 250 nmol dosed intrathecally after 24 hrs relative to control. The class given is functional. The following applies: in the assay text read “after 3 hrs” for “after 24 hrs”. In outline: as §3

For assay [10], the system named is Rattus norvegicus. Kind of assay: Antiallodynic activity against von Frey hair mechanically stimulated neuropathic pain in intrathecally dosed Sprague-Dawley rat assessed as increase of response threshold after 3 hrs. The class given is functional, organism-based. In outline: as §3
Assay [11] has as its system Rattus norvegicus. As to the kind of experiment: Antiallodynic activity against von Frey hair mechanically stimulated neuropathic pain in Sprague-Dawley rat assessed as increase of response threshold at 500 nmol dosed intrathecally after 1 hr. The class given is functional, organism-based. In outline:
as §3

Assay [12] has as its system Rattus norvegicus. Kind of assay: Antiallodynic activity against von Frey hair mechanically stimulated neuropathic pain in Sprague-Dawley rat assessed as increase of response threshold at 500 nmol dosed intrathecally after 3 hrs relative to control. The class given is functional. In outline: as §3

Active and inactive are the calls of the source. A value given as a limit tells only on which side of the number the result lay.

T1 sequence (Q14416 whole entry): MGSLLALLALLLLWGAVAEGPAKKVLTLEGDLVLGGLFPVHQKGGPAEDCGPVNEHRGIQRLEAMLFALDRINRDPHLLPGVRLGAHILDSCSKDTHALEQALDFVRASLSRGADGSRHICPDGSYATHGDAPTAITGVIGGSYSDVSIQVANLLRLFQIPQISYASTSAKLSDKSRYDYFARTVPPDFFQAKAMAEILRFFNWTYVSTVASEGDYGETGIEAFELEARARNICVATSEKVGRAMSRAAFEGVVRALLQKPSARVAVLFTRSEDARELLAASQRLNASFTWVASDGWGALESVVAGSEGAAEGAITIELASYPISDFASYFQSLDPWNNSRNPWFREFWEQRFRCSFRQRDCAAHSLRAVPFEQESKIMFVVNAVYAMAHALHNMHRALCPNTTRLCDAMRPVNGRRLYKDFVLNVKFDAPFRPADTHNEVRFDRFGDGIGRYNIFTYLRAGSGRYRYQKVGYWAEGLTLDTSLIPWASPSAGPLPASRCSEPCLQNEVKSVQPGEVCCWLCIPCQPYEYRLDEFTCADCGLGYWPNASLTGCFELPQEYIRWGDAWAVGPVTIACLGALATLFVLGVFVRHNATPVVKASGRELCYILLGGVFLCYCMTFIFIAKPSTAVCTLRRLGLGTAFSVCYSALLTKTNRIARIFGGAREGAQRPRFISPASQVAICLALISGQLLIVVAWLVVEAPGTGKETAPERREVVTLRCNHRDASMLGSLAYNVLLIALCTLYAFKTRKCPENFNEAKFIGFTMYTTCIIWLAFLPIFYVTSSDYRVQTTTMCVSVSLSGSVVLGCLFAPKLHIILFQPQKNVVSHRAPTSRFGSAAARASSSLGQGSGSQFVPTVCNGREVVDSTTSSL
Sequence of Metabotropic glutamate receptor 4 (Q14833 whole entry): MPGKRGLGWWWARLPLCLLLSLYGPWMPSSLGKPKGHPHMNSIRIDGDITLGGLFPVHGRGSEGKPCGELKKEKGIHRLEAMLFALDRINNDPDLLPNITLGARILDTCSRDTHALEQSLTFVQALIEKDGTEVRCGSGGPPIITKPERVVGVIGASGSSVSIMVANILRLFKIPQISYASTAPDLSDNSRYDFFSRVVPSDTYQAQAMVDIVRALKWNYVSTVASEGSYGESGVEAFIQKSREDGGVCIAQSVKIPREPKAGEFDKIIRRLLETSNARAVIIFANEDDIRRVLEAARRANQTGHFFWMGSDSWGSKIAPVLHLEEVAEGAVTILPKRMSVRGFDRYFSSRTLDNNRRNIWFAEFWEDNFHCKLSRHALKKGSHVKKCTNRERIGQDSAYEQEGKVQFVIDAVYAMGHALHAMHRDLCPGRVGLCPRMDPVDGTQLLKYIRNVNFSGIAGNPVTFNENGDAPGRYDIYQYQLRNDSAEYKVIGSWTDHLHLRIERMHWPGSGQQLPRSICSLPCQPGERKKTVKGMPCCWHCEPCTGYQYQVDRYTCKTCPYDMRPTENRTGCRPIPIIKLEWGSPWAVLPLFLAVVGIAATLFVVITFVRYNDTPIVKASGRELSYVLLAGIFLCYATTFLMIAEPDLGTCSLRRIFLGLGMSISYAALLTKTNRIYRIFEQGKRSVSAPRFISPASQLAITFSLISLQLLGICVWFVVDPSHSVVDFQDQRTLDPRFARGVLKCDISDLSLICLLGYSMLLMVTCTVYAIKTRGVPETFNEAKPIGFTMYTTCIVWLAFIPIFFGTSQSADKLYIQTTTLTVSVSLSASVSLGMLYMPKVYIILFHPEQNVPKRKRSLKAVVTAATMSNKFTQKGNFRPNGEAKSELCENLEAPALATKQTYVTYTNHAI
Sequence of Metabotropic glutamate receptor 1 (Q13255 whole entry): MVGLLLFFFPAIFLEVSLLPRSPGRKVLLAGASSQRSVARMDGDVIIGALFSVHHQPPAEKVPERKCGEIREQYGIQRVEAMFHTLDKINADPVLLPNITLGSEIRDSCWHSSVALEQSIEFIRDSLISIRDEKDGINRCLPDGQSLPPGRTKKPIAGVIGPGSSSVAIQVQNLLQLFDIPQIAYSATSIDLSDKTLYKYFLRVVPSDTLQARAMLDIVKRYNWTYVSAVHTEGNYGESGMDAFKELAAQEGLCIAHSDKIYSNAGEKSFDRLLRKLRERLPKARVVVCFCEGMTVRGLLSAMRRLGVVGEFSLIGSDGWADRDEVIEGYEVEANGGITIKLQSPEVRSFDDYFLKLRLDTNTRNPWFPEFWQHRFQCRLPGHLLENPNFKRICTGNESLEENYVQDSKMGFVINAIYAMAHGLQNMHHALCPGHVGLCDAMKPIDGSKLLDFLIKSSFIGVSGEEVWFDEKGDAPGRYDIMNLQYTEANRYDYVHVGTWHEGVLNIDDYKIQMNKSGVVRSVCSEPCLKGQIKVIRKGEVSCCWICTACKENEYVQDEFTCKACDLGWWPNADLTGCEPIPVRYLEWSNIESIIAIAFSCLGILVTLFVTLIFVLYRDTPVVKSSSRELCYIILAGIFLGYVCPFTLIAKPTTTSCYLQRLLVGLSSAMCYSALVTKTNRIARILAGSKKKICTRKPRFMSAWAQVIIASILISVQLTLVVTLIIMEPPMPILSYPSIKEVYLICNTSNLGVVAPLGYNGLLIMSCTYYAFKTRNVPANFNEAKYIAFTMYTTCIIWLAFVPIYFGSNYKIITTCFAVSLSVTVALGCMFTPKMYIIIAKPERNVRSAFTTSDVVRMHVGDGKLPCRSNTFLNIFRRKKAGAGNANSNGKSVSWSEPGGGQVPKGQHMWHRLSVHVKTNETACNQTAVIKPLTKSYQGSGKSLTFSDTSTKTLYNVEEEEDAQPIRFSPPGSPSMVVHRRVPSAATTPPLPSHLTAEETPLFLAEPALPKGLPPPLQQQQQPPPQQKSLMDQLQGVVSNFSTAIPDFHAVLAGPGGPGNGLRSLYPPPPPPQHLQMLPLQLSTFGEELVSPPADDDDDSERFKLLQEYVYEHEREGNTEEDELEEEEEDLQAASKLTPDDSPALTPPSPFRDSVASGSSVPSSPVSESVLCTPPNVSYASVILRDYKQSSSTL

As for `N[C@H](C(=O)O)[C@@H]1[C@@H](C(=O)O)[C@@H]1C1CCCCC1` (racemic), the IC50 (commonly the concentration that inhibits the measured activity by half) is greater than 100 µM in [1], greater than 100 µM in [2], greater than 100 µM on Glutamate NMDA receptor and 62 µM in assay [4]. Also, the EC50 in [3] and in assay [5] was greater than 100 µM each time.

As to `C[C@H]1[C@H](C(=O)O)[C@H]1[C@H](N)C(=O)O` (racemic), the EC50 (as a rule, the concentration at which the effect is half-maximal) was greater than 100 µM in assay [3], 10 nM in assay [6] and greater than 100 µM in assay [5].

With `N[C@H](C(=O)O)[C@@H]1[C@@H](C(=O)O)[C@@H]1C1CC1` (racemic), the outcome in the assay with Rattus norvegicus [7] was inactive. In addition, the Activity was 5 g with Rattus norvegicus [8], 7.5 g with Rattus norvegicus [9], “Dose-dependent effect” with Rattus norvegicus [10] and 10 g with Rattus norvegicus [12]. Besides, the IC50 (in assay [1]; in assay [2]; on Glutamate NMDA receptor) was greater than 100 µM throughout. Besides, the EC50 in assay [3] was greater than 100 µM; in assay [6] it was 50 nM; in [5] it was greater than 100 µM. Moreover, in the assay with Rattus norvegicus [11], the outcome was Active.
